Only some compounds are listed: those with a hit (about 2.6% of all), similar ones and a draw of the others.
TCR CD3 inh: inhibitors of human TCR-CD3 interaction, primary screen, biochemical, fluorescence, TAMRA-labeled TCR probe; inhibition, % at 9.4 µM; 360,000 compounds, 0.37% hits; AID 651800, 2012; in the data active = inhibition above about 19%;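 note: recombinant mutant TCR 2C K166C tagged with TAMRA read by polarization; 0% = receptor in buffer alone and 100% = receptor with positive control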
PRMT1 inh: PRMT1 methyltransferase inhibitors, primary screen, biochemical, fluorescence polarization; Protein arginine N-methyltransferase 1 (Homo sapiens), Q99873; recombinant PRMT1, activity-based probe fluorescence polarization; inhibition, % at 2.79 µM; 370,000 compounds, 1.3% hits; AID 652257, 2013;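 active = inhibition above about 21% made by adding two undisclosed values, limit read from the data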
SIAE inh: human SIAE inhibitors, primary screen, biochemical, fluorescence polarization, FP-Rh probe, 1536-well HTS | SIAE FP-Rh probe binding | 370,000 compounds, 0.69% hits | inhibition, % at 9.66 µM;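 active = inhibition above a cutoff: mean of compounds within the control limits plus 3 SD of those, cut at about 17% in these data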;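 note: 0% = plate median of compound wells and 100% = probe without SIAE protein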
HTRA1 inhibitor: HTRA1 serine protease inhibitors, primary screen, biochemical, fluorescence polarization, HTS | recombinant HTRA1, FP-rhodamine activity-based probe | inhibition, % at 5.96 µM | 340,000 compounds, 0.5% hits | AID 504803, 2011; in the data active = inhibition above about 36%;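 note: 0% = enzyme with DMSO and 100% = wells lacking enzyme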
ABHD4 inh: ABHD4 inhibitors, primary screen, biochemical, fluorescence polarization, mouse; purified mABHD4, FP-Rh probe fluorescence polarization; inhibition, % at 8.92 µM; 370,000 compounds, 0.54% hits; AID 720543, 2013;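 active = inhibition exceeding the mean over every tested compound plus 3 SD, cut at about 30% in these data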;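 note: 0% = plate median of compound wells and 100% = S159A mutant with DMSO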
Target sequence (Q8VD66 whole entry, looked up): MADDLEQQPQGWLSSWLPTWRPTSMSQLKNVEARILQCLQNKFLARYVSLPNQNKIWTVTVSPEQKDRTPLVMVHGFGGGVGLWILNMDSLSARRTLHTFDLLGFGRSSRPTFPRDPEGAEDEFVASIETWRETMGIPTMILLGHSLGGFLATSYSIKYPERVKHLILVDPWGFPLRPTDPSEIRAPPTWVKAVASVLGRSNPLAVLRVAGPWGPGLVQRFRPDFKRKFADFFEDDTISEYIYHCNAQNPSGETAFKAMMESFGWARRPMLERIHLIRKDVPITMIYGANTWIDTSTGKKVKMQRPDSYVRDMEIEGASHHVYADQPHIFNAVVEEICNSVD
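Assay system: Wild-type mouse ABHD4 protein | Medium: HEPES pH 7.0 buffer, 150 mM NaCl, 0.01% Pluronic F-127 | Incubation: Enzyme–compound pre-incubation 45 min, then probe 60 min, both 25 °C | Technique: Fluorescence polarization with parallel and perpendicular emission, 525/598 nm | Evaluation: % inhibition of FP-Rh probe binding versus controls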
PRMT1 confirm: PRMT1 methyltransferase inhibitors, confirmation, biochemical, fluorescence polarization, triplicate. shares compounds with PRMT1 inh. recombinant His-PRMT1, activity-based probe fluorescence polarization. inhibition, % at 2.79 µM. 3,300 compounds, 42% hits;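 active = mean inhibition across replicates above the hit cutoff derived for the earlier primary screen, cut at about 22% in these data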
Active calls of the source: *; / = no result shown.

SMILES | TCR CD3 inh | PRMT1 inh | SIAE inh | HTRA1 inhibitor | ABHD4 inh | PRMT1 confirm
S=P(N1CCOCC1)(N1CC1)N1CC1 | 7 | 4 | 1 | 0 | 4 | /
CCCCn1c(NC(=O)c2ccco2)c(C(=O)OCC)c2nc3ccccc3nc21 | -5 | 41* | -4 | -7 | -16 | 8
O=C1NC(=O)N(CCc2ccc(F)cc2)C(=O)/C1=C/c1ccco1 | -17 | 35* | -7 | 31 | 16 | 3
Cc1ccc(/C=C2/C(=O)NC(=O)N(CCc3ccc(F)cc3)C2=O)o1 | -3 | 12 | -26 | -12 | 2 | /
CN(C)c1nc(-c2ccccc2)[n+](C)s1 | 8 | 34* | 4 | 4 | 2 | 22*
NP(=O)(Oc1ccccc1Cl)Oc1ccccc1Cl | -3 | 5 | 6 | 16 | 5 | /
CCN(CC)C(=O)c1ccc(NC(=O)CN2CCc3cc(OC)c(OC)cc3C2)cc1 | 12 | -1 | 3 | -4 | -2 | /
CN(C)c1ccc(/C=C2/C(=O)NC(=O)N(Cc3ccco3)C2=O)cc1 | -1 | 29* | -13 | -1 | -12 | 3
CCOC(=O)c1cc(CC)sc1/N=C/C1C(=O)NC(=S)NC1=O | -4 | 41* | -7 | -34 | -10 | 12
O=C1NS(=O)c2cc([N+](=O)[O-])cc([N+](=O)[O-])c21 (stereo unspecified) | -4 | 38* | -4 | 7 | 12 | 27*
O=c1[nH]c(=O)n(C2CCCCC2)c(O)c1C=Nc1ccc(N2CCOCC2)cc1 | 4 | -3 | 10 | 3 | 4 | /
Cc1ccc(S(=O)(=O)N(C)C)cc1NC(=O)C(C)[N+]12CCN(CC1)CC2 (stereo unspecified) | -1 | -4 | 0 | 2 | -4 | /
O=C1NC(=O)N(c2cccc(Cl)c2)C(=O)/C1=C\c1ccc(Sc2nc3ccccc3[nH]2)o1 | -99 | 33* | -370 | -97 | -281 | 42*
CC1NC(=O)NC(=O)C1Br (stereo unspecified) | 0 | 0 | -6 | 0 | 2 | /
C=CCn1c(O)c(C(C)=Nc2ccc(N(C)C)cc2)c(=O)[nH]c1=O | 6 | 19 | 9 | 3 | 22 | /
Cc1[nH]c2ccc(OC(F)(F)F)cc2c1CCNCc1cccc([N+](=O)[O-])c1 | -7 | 1 | 11 | -17 | 14 | /
NC(N)=Nc1ccc2[nH]c3c(c2c1)C[C@@]1(O)[C@H]2Cc4ccc(O)c5c4[C@@]1(CCN2CC1CC1)[C@H]3O5 | / | / | / | 3 | / | /
CN(CC=CCN(C)P(=S)(N1CC1)N1CC1)P(=S)(N1CC1)N1CC1 | 2 | 52* | -4 | 0 | 7 | -6
Cc1nn(C2CCOC(C)(C)C2)c2c1C(c1ccc(OC(C)C)cc1)SCC(=O)N2 (stereo unspecified) | -1 | 28* | 11 | -3 | -1 | 41*
COc1ccc(N2C(=O)NC(=O)/C(=C/c3ccc([N+](=O)[O-])s3)C2=O)cc1 | -56 | 19 | -40 | / | -64 | /
Nc1cc(Cl)c2nonc2c1[N+](=O)[O-] | -12 | 41* | -10 | 1 | 0 | 10
Cc1cc(Cc2c(O)[nH]c(=S)[nH]c2=O)ccc1OC(C)C | 0 | -2 | -1 | 4 | 3 | /
CN1[C@H]2CC[C@@H]1C(C(=O)N1CCOCC1)=C(O)C2 | 2 | -2 | -5 | 3 | 1 | /
COc1ccccc1/C=C1\C(=O)NC(=S)N(c2ccccc2)C1=O | -8 | 38* | 1 | 0 | 7 | 21*
O=C(N/N=C/c1c(O)n(CCc2ccccc2)c(=O)[nH]c1=O)c1ccncc1 | 8 | 3 | 0 | 7 | 20 | /
CCOC(=O)c1cc(CC)sc1/N=C/c1c(O)[nH]c(=S)[nH]c1=O | -24 | 81* | -34 | -6 | -15 | 8
CC1=NNC(=O)C1Br (stereo unspecified) | 6 | 50* | 2 | 3 | 6 | 74*

Assay outcomes deposited in PubChem BioAssay by The Scripps Research Institute Molecular Screening Center.
